According to PMC10900806 (Asian Journal of Pharmaceutical Sciences, 2024):
Entries after “also recorded” stand apart in the source; their conditions may differ.

Tests used:
Assay type in all cases: cell-based
B16-F10 cells [1] = conditions: 5 µM, 1 h
caspase-3 = assay: Caspase-3 activity assay; conditions: B16-F10 cells, 24 h treatment, Caspase-3 assay kit
How it was run: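 B16-F10 cells were seeded at 5 × 10^5 per well and cultured overnight. They were then exposed to test peptides for 24 h, and caspase-3 activity was measured with a commercial caspase-3 activity kit.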

B16-F10 cells [2] = assay: Cell cycle assay; conditions: CPT 5 µM, AAM analogs 5 µM, conjugates 5 µM, 1 h at pH 5.5, then 24 h, n = 3
B16-F10 cells [3] = assay: Endosomal escape, co-localization with LysoTracker Red; conditions: 5 µM, pH 5.5, 15 min then further 15, 30 and 60 min, ImageJ
How it was run: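 Cells were exposed to a FAM-labelled test peptide (5 µM) at pH 5.5 for 15 min, taken as 0 min, then incubated a further 15, 30 or 60 min. Medium was removed and lysosomes were stained with LysoTracker Red (100 nM, 30 min). After confocal imaging, co-localisation was quantified as Pearson's correlation coefficient (R).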

B16-F10 cells [4] = assay: Short-term cytotoxicity, MTT, 1 h; conditions: 1 h incubation, serum-free medium, different pH values, n = 3
How it was run: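 B16-F10 cells were seeded at 1 × 10^4 per well and cultured overnight. They were incubated 1 h with test compounds at different pH values, and viability was assessed by MTT. Membrane-lytic reference peptides served as positive controls. Data are from three independent experiments, given as mean ± SD.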

B16-F10 cells [5] = assay: LDH release assay; conditions: 1 h, pH 7.4 or 5.5, CytoTox-ONE kit, n = 3
B16-F10 cells [6] = assay: PI uptake assay; conditions: 10 µM
How it was run: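 B16-F10 cells (6 × 10^4) were seeded in glass-bottomed dishes and cultured overnight. End point: 1 h exposure to 10 µM test agent at pH 5.5 or 7.4, then fresh DMEM with PI (1 µg/ml) for 10 min before confocal imaging. Kinetics: 10 µM agent was added to DMEM containing PI (1 µg/ml) at pH 5.5, with images taken every 1 min for 30 min.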

erythrocyte suspension = assay: Hemolysis assay; conditions: 10% (v/v) mouse erythrocytes in PBS, 1 h, 37 °C, absorbance at 450 nm
How it was run: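 Heparinised whole mouse blood was centrifuged at 1,000 × g for 15 min. The pellet was washed three times with PBS and resuspended to 10% (v/v) in PBS. Suspension was mixed with test compounds for 1 h at 37 °C, then centrifuged, and supernatant absorbance was read at 450 nm. PBS defined 0% and 0.1% Triton X-100 defined 100% hemolysis.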

Molecule: CC[C@@]1(O)C(=O)OCc2c1cc1n(c2=O)Cc2cc3ccccc3nc2-1 [CPT, camptothecin]
- cellular uptake of CPT and peptide-CPT conjugates (blue fluorescence, confocal) (B16-F10 cells [1]; pH 7.4 or 5.5, near UV excitation): distinction of fluorescence intensity between pH 7.4 and pH 5.5 was not obvious
- caspase-3 activation (caspase-3): significantly activated caspase-3
- cell cycle distribution (B16-F10 cells [2]): significantly increased the cell proportion in the G2/M phase and decreased the cell proportion in the G0/G1 and S phases

Molecule: GIGAVLHVLTTGLPALISWIHHHHQC(FAM)-NH2 [FAM-AAM-1]
- cellular uptake of FAM-labeled peptides, confocal microscopy (B16-F10 cells [1]; serum-free medium, pH 7.4 or 5.5): higher cellular uptake in B16-F10 cells at pH 5.5 than that at pH 7.4
- Pearson's correlation coefficients (r) between FAM-AAM-1 and LysoTracker Red (B16-F10 cells [3]): r-values became gradually low over time

Molecule: melittin
- short-term cytotoxicity against B16-F10 cells (B16-F10 cells [4]): high cytotoxicity to B16-F10 cells, even at 1.25 µM; also recorded: no obvious pH dependence
- LDH release (membrane-lytic activity) (B16-F10 cells [5]): strong release of LDH at both pH 7.4 and 5.5
- PI uptake (PI-positive cells, membrane-disruptive activity) (B16-F10 cells [6]; 1 h, pH 7.4 and 5.5, PI 1 µg/ml, confocal): showed no obvious difference
- membrane-lytic behavior in time-lapse images (B16-F10 cells [6]; pH 5.5, PI 1 µg/ml, images every 1 min for 30 min): developed necrosis, including rounding, blebbing, swelling, and bursting
- hemolytic activity (erythrocyte suspension): extreme hemolytic activity
